ChEMBL document CHEMBL1155452, “Oncocin (VDKPPYLPRPRPPRRIYNR-NH2): a novel antibacterial peptide optimized against gram-negative human pathogens” (J Med Chem, 2010)

Experiments:
Pseudomonas aeruginosa [1] = experiment: Antimicrobial activity against Pseudomonas aeruginosa 61118003 after 20 hrs by broth microdilution method; assay type: functional; conditions: Pseudomonas aeruginosa, 61118003, 20 h
Procedure, shortened: (§1)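 Pathogenic strains grown overnight on Columbia agar, colonies suspended in 0.9% saline to OD 0.1, diluted 1:300 in 1% TSB; final (1-2) × 10^5 cfu/well. Peptides 2-fold serially diluted in 1% TSB from 128 μg/mL, typically to 0.5 μg/mL. Incubated 37 °C, absorbance at 595 nm after 20 ± 2 h, in triplicate; MIC = lowest concentration with absorbance not exceeding medium only.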

Stenotrophomonas [2] = experiment: Antimicrobial activity against Stenotrophomonas ICB 308054 after 20 hrs by broth microdilution method; assay type: functional; conditions: ICB 308054, 20 h
Procedure, shortened: (§2)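 Pathogens grown overnight on Columbia agar. Colonies suspended in 0.9% saline to OD 0.1, diluted 1:300 in 1% TSB, final (1-2) × 10^5 cfu/well. Peptides 2-fold serially diluted in 1% TSB from 128 to typically 0.5 μg/mL. Incubation at 37 °C; A595 read after 20 ± 2 h. MIC is the lowest concentration with absorbance not above medium only. Triplicate.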

Enterobacter cloacae [3] = experiment: Antimicrobial activity against Enterobacter cloacae Ha185 after 20 hrs by broth microdilution method; assay type: functional; conditions: Ha185, 20 h; procedure, shortened: as §1
Klebsiella pneumoniae [4] = experiment: Antimicrobial activity against Klebsiella pneumoniae 63 after 20 hrs by broth microdilution method; assay type: functional; conditions: Klebsiella pneumoniae, 63, 20 h; procedure, shortened: as §1
Pseudomonas aeruginosa [5] = experiment: Antimicrobial activity against Pseudomonas aeruginosa 60811001 after 20 hrs by broth microdilution method; assay type: functional; conditions: Pseudomonas aeruginosa, 60811001, 20 h; procedure, shortened: as §1
Proteus vulgaris [6] = experiment: Antimicrobial activity against Proteus vulgaris ICB 9081 after 20 hrs by broth microdilution method; assay type: functional; conditions: ICB 9081, 20 h; procedure, shortened: as §2
[7] = Stability in 100% mouse serum assessed as half life at 75 ug/ml by MALDI-TOF-MS analysis; assay type: ADME, cell-free
Procedure, shortened: (§3)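 Peptide at 75 μg/mL final in pooled mouse serum (undiluted or 25% v:v aqueous), 37 °C. Triplicate aliquots taken at 0, 30, 60, 120 and 240 min and precipitated with 3% TCA on ice for 10 min. Supernatant neutralized with NaOH and analysed by RP-HPLC on C18 with TFA-containing gradient. Amounts expressed relative to 0 min; metabolites identified by MALDI-TOF-MS.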

Pseudomonas aeruginosa [8] = experiment: Antimicrobial activity against Pseudomonas aeruginosa ATCC 27853 after 20 hrs by broth microdilution method; assay type: functional; conditions: ATCC 27853, 20 h; procedure, shortened: as §1
Acinetobacter baumannii [9] = experiment: Antimicrobial activity against Acinetobacter baumannii M17 after 20 hrs by broth microdilution method; assay type: functional; conditions: M17, 20 h; procedure, shortened: as §2
Escherichia coli [10] = experiment: Antimicrobial activity against Escherichia coli 455/7 after 20 hrs by broth microdilution method; assay type: functional; conditions: 455/7, 20 h; procedure, shortened: as §2
[11] = Stability in 25% mouse serum assessed as half life at 75 ug/ml by MALDI-TOF-MS analysis; assay type: ADME, cell-free; procedure, shortened: as §3
Pseudomonas aeruginosa [12] = experiment: Antimicrobial activity against Pseudomonas aeruginosa 60909001 after 20 hrs by broth microdilution method; assay type: functional; conditions: Pseudomonas aeruginosa, 60909001, 20 h; procedure, shortened: as §1
Escherichia coli [13] = experiment: Antimicrobial activity against Escherichia coli 70430001 after 20 hrs by broth microdilution method; assay type: functional; conditions: Escherichia coli, 70430001, 20 h; procedure, shortened: as §2
Proteus vulgaris [14] = experiment: Antimicrobial activity against Proteus vulgaris ICB 9095 after 20 hrs by broth microdilution method; assay type: functional; conditions: ICB 9095, 20 h; procedure, shortened: as §2
Serum [15] = experiment: Stability in 25% mouse serum assessed as peptide-13 level at 75 ug/ml after 30 mins by MALDI-TOF-MS analysis; assay type: ADME, cell-free; conditions: 0.5 h; procedure, shortened: as §3
Pseudomonas aeruginosa [16] = experiment: Antimicrobial activity against Pseudomonas aeruginosa Walter after 20 hrs by broth microdilution method; assay type: functional; procedure, shortened: as §1
HeLa = experiment: Cytotoxicity against human HeLa cells at 600 ug/ml after 24 hrs by MTT assay; assay type: cell-based
Procedure, shortened: (§4)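 HeLa (1.5 × 10^4/well, seeded overnight) or SH-SY5Y (2 × 10^4/well, differentiated 5 days with 10 μM trans-retinoic acid) in DMEM/Ham's F-12 with 5% or 15% FBS. Peptide added at 600 μg/mL for 24 h at 37 °C, 5% CO2. MTT 0.5 mg/mL for 4 h, then SDS/HCl for 16 h; A590 read against 650 nm. Normalized to PBS (100%); DMSO 12% as positive control.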

[17] = Stability in 25% mouse serum assessed as compound remaining at 75 ug/ml after 2 hrs by MALDI-TOF-MS analysis; assay type: ADME, cell-free; conditions: read-out: Stability; procedure, shortened: as §3
Pseudomonas aeruginosa [18] = experiment: Antimicrobial activity against Pseudomonas aeruginosa 70108001 after 20 hrs by broth microdilution method; assay type: functional; conditions: Pseudomonas aeruginosa, 70108001, 20 h; procedure, shortened: as §1
Acinetobacter baumannii [19] = experiment: Antimicrobial activity against Acinetobacter baumannii ICB 14072 after 20 hrs by broth microdilution method; assay type: functional; conditions: ICB 14072, 20 h; procedure, shortened: as §2
Pseudomonas aeruginosa [20] = experiment: Antimicrobial activity against Pseudomonas aeruginosa PAO1 after 20 hrs by broth microdilution method; assay type: functional; conditions: PAO1, 20 h; procedure, shortened: as §1
Serum [21] = experiment: Stability in 25% mouse serum assessed as peptide-12 level at 75 ug/ml after 30 mins by MALDI-TOF-MS analysis; assay type: ADME, cell-free; conditions: 0.5 h; procedure, shortened: as §3
Serum [22] = experiment: Stability in 25% mouse serum assessed as peptide-13 level at 75 ug/ml after 2 hrs by MALDI-TOF-MS analysis; assay type: ADME, cell-free; procedure, shortened: as §3
SH-SY5Y = experiment: Cytotoxicity against human SH-SY5Y cells at 600 ug/ml after 24 hrs by MTT assay; assay type: cell-based; procedure, shortened: as §4
Klebsiella pneumoniae [23] = experiment: Antimicrobial activity against Klebsiella pneumoniae ATCC 12657 after 20 hrs by broth microdilution method; assay type: functional; conditions: ATCC 12657, 20 h; procedure, shortened: as §2
Acinetobacter baumannii [24] = experiment: Antimicrobial activity against Acinetobacter baumannii ICB 9250 after 20 hrs by broth microdilution method; assay type: functional; conditions: ICB 9250, 20 h; procedure, shortened: as §2
Escherichia coli [25] = experiment: Antimicrobial activity against Escherichia coli 70502001 after 20 hrs by broth microdilution method; assay type: functional; conditions: Escherichia coli, 70502001, 20 h; procedure, shortened: as §2
Enterobacter cloacae [26] = experiment: Antimicrobial activity against Enterobacter cloacae Ha088 after 20 hrs by broth microdilution method; assay type: functional; conditions: Ha088, 20 h; procedure, shortened: as §2
Enterobacter cloacae [27] = experiment: Antimicrobial activity against Enterobacter cloacae Ha089 after 20 hrs by broth microdilution method; assay type: functional; conditions: Ha089, 20 h; procedure, shortened: as §2
Enterobacter cloacae [28] = experiment: Antimicrobial activity against Enterobacter cloacae Ha89 after 20 hrs by broth microdilution method; assay type: functional; conditions: Ha89, 20 h; procedure, shortened: as §2
Escherichia coli [29] = experiment: Antimicrobial activity against Escherichia coli 70419002 after 20 hrs by broth microdilution method; assay type: functional; conditions: Escherichia coli, 70419002, 20 h; procedure, shortened: as §2
Stenotrophomonas [30] = experiment: Antimicrobial activity against Stenotrophomonas ICB 7569 after 20 hrs by broth microdilution method; assay type: functional; conditions: ICB 7569, 20 h; procedure, shortened: as §2
Stenotrophomonas [31] = experiment: Antimicrobial activity against Stenotrophomonas ICB 7789 after 20 hrs by broth microdilution method; assay type: functional; conditions: ICB 7789, 20 h; procedure, shortened: as §2
[32] = Toxicity in human erythrocytes assessed as hemolytic activity at 600 ug/ml after 1 hr; assay type: cell-based; conditions: erythrocyte
Procedure, shortened: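 Peptides 2-fold serially diluted from 600 to 5 μg/mL in PBS (pH 7.4), mixed 1:1 with 2% washed human erythrocytes in PBS, 37 °C for 1 h. After centrifugation at 1000g, supernatant A405 read. Triton X-100 0.1% as positive control, PBS as negative control.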

H-VDKPPYLPRPRPPRRIYNR-NH2 [ONCOCIN]
MIC (Pseudomonas aeruginosa [1]): 2 µg/mL
MIC (Stenotrophomonas [2]): 32 µg/mL
MIC (Enterobacter cloacae [3]): 0.5 µg/mL
MIC (Klebsiella pneumoniae [4]): 8 µg/mL
MIC (Pseudomonas aeruginosa [5]): 2 µg/mL
MIC (Proteus vulgaris [6]): 4 µg/mL
half-life at 75 ug/ml [7]: 20 min
MIC (Pseudomonas aeruginosa [8]): 4 µg/mL
MIC (Acinetobacter baumannii [9]): 1 µg/mL
MIC (Escherichia coli [10]): 0.5 µg/mL
half-life at 75 ug/ml [11]: 70 min
MIC (Pseudomonas aeruginosa [12]): 2 µg/mL
MIC (Escherichia coli [13]): 1 µg/mL
MIC (Proteus vulgaris [14]): 4 µg/mL
Activity (Serum [15]): 10%
MIC (Pseudomonas aeruginosa [16]): 8 µg/mL
Activity (HeLa): Non-toxic
remaining at 2 h, 75 ug/ml [17]: 60%
MIC (Pseudomonas aeruginosa [18]): 4 µg/mL
MIC (Acinetobacter baumannii [19]): 1 µg/mL
MIC (Pseudomonas aeruginosa [20]): 2 µg/mL
Activity (Serum [21]): 10%
Activity (Serum [22]): 20%
Activity (SH-SY5Y): Non-toxic
MIC (Klebsiella pneumoniae [23]): 0.5 µg/mL
MIC (Acinetobacter baumannii [24]): 0.5 µg/mL
MIC (Escherichia coli [25]): 1 µg/mL
MIC (Enterobacter cloacae [26]): 0.125 µg/mL
MIC (Enterobacter cloacae [27]): 0.125 µg/mL
MIC (Enterobacter cloacae [28]): 0.25 µg/mL
MIC (Escherichia coli [29]): 8 µg/mL
MIC (Stenotrophomonas [30]): 8 µg/mL
MIC (Stenotrophomonas [31]): 32 µg/mL
Activity [32]: Non-toxic
